In assay [1] the target is T1, Growth hormone secretagogue receptor type 1 (Homo sapiens, UniProt Q92847). Kind of assay: Inhibition of human GHS-R1a.
For assay [2], the target named is T1, Growth hormone secretagogue receptor type 1. Kind of assay: Agonist activity at human GHS-R1a assessed as maximum activation at 10 uM relative to ghrelin by aequorin assay. Type of assay: functional. Put shortly: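 Agonist mode of the hGHS-R1a aequorin bioluminescence assay. Compound tested up to a maximum of 10 μM. Peak response is expressed as maximum % activation relative to ghrelin. Values are means of two or three experiments.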

The target is the same in assay [3]. The assay is described as follows: Antagonist activity at human GHS-R1a expressed in HEK293 cells assessed as inhibition of ghrelin-stimulated intracellular calcium mobilization. Type of assay: functional, cell-based. Background: Calcium flux is commonly read through the fluorescence of an indicator in the cells.
The target is the same in assay [4]. Kind of assay: Displacement of [35S]MK0677 from human GHS-R1a. Put shortly: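 Competitive binding at GHS-R1a using [35S]-MK-0677 as the radiolabeled probe. IC50 values are means of two or three experiments.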
For orientation: Displacement assays read how much labelled ligand stays bound in the presence of the test substance.

Assay [5] shares this target. The assay is described as follows: Inhibition of human GHS-R1a at 6.25 uM.
Assay [6] has as its target T2, Beta-3 adrenergic receptor (Homo sapiens, UniProt P13945). Kind of assay: Inhibition of human adrenergic beta3 receptor.
The target in assay [7] is T2, Beta-3 adrenergic receptor. The assay is described as follows: Agonist activity at human adrenergic beta3 receptor. Type of assay: functional.

The term IC50 denotes the concentration that inhibits the measured activity by half. For orientation: inhibition means the relative decrease from the control value, in per cent. Low values mean little suppression, high ones strong suppression. As usually defined, the EC50 is the concentration needed to bring the measured effect to its halfway point.

T1 sequence (Q92847 whole entry): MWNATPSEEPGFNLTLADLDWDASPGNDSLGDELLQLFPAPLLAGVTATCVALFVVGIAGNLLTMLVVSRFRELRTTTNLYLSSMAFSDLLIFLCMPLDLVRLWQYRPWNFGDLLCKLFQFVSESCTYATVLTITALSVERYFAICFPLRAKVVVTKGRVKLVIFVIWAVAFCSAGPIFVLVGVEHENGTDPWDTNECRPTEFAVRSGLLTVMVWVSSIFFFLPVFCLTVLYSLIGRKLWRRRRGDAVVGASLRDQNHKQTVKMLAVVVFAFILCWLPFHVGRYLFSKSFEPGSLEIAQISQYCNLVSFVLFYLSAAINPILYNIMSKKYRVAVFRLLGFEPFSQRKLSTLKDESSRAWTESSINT
T2 sequence (P13945 whole entry): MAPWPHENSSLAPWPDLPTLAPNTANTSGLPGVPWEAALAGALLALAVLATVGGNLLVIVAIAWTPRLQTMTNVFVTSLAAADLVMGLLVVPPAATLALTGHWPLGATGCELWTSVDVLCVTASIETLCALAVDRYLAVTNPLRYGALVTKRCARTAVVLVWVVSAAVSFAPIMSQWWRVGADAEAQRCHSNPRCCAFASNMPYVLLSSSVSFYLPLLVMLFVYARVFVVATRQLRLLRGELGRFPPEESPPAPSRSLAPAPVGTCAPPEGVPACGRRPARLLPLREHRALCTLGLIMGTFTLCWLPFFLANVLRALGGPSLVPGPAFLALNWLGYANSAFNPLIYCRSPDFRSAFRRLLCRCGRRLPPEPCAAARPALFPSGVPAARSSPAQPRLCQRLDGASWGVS

`CC(C)(N)Cc1ccc(NS(=O)(=O)c2ccc(NC(=O)NC(C)(C)c3cccc4ccccc34)cc2)cc1` had a half-inhibitory concentration (IC50) in assay [1] of 2 nM. Regarding `CCNC(=O)Nc1ccc(S(=O)(=O)Nc2ccc(CC(C)(C)N)cc2)cc1`, the Activity in assay [2] worked out at 4%. This compound had an IC50 in assay [1] of 5620 nM. For the compound `CC(C)c1ccc(NC(=O)Nc2ccc(S(=O)(=O)Nc3ccc(CC(C)(C)N)cc3)cc2)cc1`, the Activity in assay [2] amounted to 0%. The IC50 in assay [1] was 8 nM. `CCCCCCNC(=O)Nc1ccc(S(=O)(=O)Nc2ccccc2)cc1` registered an IC50 in assay [1] of 4300 nM. With `CC(C)(N)Cc1ccc(NS(=O)(=O)c2ccc(NC(=O)Nc3ccc(C(C)(C)C)cc3)cc2)cc1`, the Activity in assay [2] came to 1%. The same compound showed an IC50 in assay [1] of 16 nM. The matching figures for `CCCCCCNC(=O)Nc1ccc(S(=O)(=O)Nc2ccc(CCC(C)(C)N)cc2)cc1`: 3% and 310 nM. As to `CCCCCCNC(=O)Nc1ccc(S(=O)(=O)Nc2ccc(CC(C)(C)NC[C@H](O)COc3ccc(O)cc3)cc2)cc1`, the IC50 is 40 nM in assay [3] and 13 nM in assay [4].

Turning to `CC(C)(N)Cc1ccc(NS(=O)(=O)c2ccc(NC(=O)NCc3ccccc3)cc2)cc1`, the Activity in assay [2] stood at 4%. For the same compound, the IC50 in assay [1] was 128 nM. In the case of `CCCCCCNC(=O)Nc1ccc(S(=O)(=O)Nc2ccc(CCCN)cc2)cc1`, the Activity in assay [2] turned out to be 1%. In assay [1], 108 nM corresponded to half-maximal inhibition (IC50). The corresponding values for `CCc1ccc(NC(=O)Nc2ccc(S(=O)(=O)Nc3ccc(CC(C)(C)N)cc3)cc2)cc1` are 1% and 14 nM. The corresponding values for `CCCCCCNC(=O)Nc1ccc(S(=O)(=O)Nc2ccc(CC(C)(C)CN)cc2)cc1` are 2% and 444 nM. In assay [5], `CCCCCCNC(=O)Nc1ccc(S(=O)(=O)Nc2ccc(CC(C)(C)O)cc2)cc1` returned an inhibition of 48%. For `CCCCNC(=O)Nc1ccc(S(=O)(=O)Nc2ccc(CC(C)(C)N)cc2)cc1`, in assay [2], the Activity came out at 1%. Also, the IC50 in assay [1] came out at 474 nM.

On to `CCCCCCNC(=O)Nc1ccc(S(=O)(=O)Nc2ccc(CCN)cc2)cc1`, for which the Activity in assay [2] is 5%. In addition, in assay [1], the midpoint of inhibition, the IC50, lay at 272 nM.

Turning to `CCCCCCCNC(=O)Nc1ccc(S(=O)(=O)Nc2ccc(CC(C)(C)N)cc2)cc1`, the Activity in assay [2] came to 3%. In addition, the IC50 in assay [1] is 97 nM. Take `CC(C)(N)Cc1ccc(NS(=O)(=O)c2ccc(NC(=O)NCCc3ccccc3)cc2)cc1`: the Activity in assay [2] stood at 1%. In addition, in assay [1], the IC50 was 138 nM.

As for `CC(C)NC(=O)Nc1ccc(S(=O)(=O)Nc2ccc(CC(C)(C)N)cc2)cc1`, in assay [2], the Activity was found to be 1%. This compound yielded an IC50 in assay [1] of 846 nM.

As for `CCCCCCNC(=O)Nc1ccc(S(=O)(=O)Nc2ccc(CC(C)(C)NCC)cc2)cc1`, the Activity in assay [2] stood at 1%. The same compound displayed an IC50 in assay [1] of 30 nM. On to `Cc1ccc(NC(=O)Nc2ccc(S(=O)(=O)Nc3ccc(CC(C)(C)N)cc3)cc2)cc1`, for which the Activity in assay [2] was 3%. In assay [1], the IC50 was found to be 77 nM. Take `CCCCc1ccc(NC(=O)Nc2ccc(S(=O)(=O)Nc3ccc(CC(C)(C)N)cc3)cc2)cc1`: the Activity in assay [2] worked out at 1%. This compound also had an IC50 in assay [1] of 28 nM. The matching figures for `CCCCCNC(=O)Nc1ccc(S(=O)(=O)Nc2ccc(CC(C)(C)N)cc2)cc1`: 6% and 241 nM. The corresponding values for `CCCCCCNC(=O)Nc1ccc(S(=O)(=O)Nc2cccc(CCN)c2)cc1` are 13% and 625 nM. The matching figures for `CCCNC(=O)Nc1ccc(S(=O)(=O)Nc2ccc(CC(C)(C)N)cc2)cc1`: 1% and 1650 nM. As for `Cc1ccccc1NC(=O)Nc1ccc(S(=O)(=O)Nc2ccc(CC(C)(C)N)cc2)cc1`, the Activity in assay [2] turned out to be 1%. The compound also came in with an IC50 in assay [1] of 161 nM. As to `CC(C)(N)Cc1ccc(NS(=O)(=O)c2ccc(NC(=O)NCc3cccc4ccccc34)cc2)cc1`, in assay [1], the IC50 is 21 nM. For the compound `CCCCCCNC(=O)Nc1ccc(S(=O)(=O)Nc2ccc(CC(C)(C)NCC(F)(F)F)cc2)cc1`, the Activity in assay [2] was determined as 1%. Further, half-maximal inhibition in assay [1] (IC50) was put at 682 nM. The matching figures for `CC(C)(N)Cc1ccc(NS(=O)(=O)c2ccc(NC(=O)Nc3ccccc3)cc2)cc1`: 1% and 263 nM.

For the compound `CCCCCCNC(=O)Nc1ccc(S(=O)(=O)Nc2cccc(CCCN)c2)cc1`, the Activity in assay [2] was found to be 51%. The compound further had an IC50 in assay [1] of 429 nM. `CCCCCCNC(=O)Nc1ccc(S(=O)(=O)Nc2ccc(CC)cc2)cc1` gave an inhibition in assay [5] of 47%. Take `CCCCCCNC(=O)Nc1ccc(S(=O)(=O)Nc2ccc(CC(C)(C)N)cc2)cc1`: the half-maximal inhibitory concentration (IC50) is 5200 nM in assay [6] and 46 nM in assay [1]. Moreover, the Activity in assay [2] came out at 4%. For the same compound, in assay [7], the EC50 is greater than 10000 nM.

Turning to `Cc1cccc(NC(=O)Nc2ccc(S(=O)(=O)Nc3ccc(CC(C)(C)N)cc3)cc2)c1`, in assay [2], the Activity is 3%. For the same compound, half-maximal inhibition in assay [1] (IC50) was put at 69 nM. The matching figures for `CCCCCCNC(=O)Nc1ccc(S(=O)(=O)Nc2ccc(CN)cc2)cc1`: 5% and 1720 nM.

Source of the values: ChEMBL document CHEMBL1154292, “Discovery and optimization of novel 4-[(aminocarbonyl)amino]-N-[4-(2-aminoethyl)phenyl]benzenesulfonamide ghrelin receptor antagonists” (Bioorg Med Chem Lett, 2009).
